Hits are enriched below; roughly 2.1% of the tested compounds scored in any of these assays.
zVAD death inh – L929 zVAD cell death inhibition | actives 0.38% (n = 220,000) | AID 1377 | viability rescue, % at 10 µM | L929 zVAD necroptosis rescue, ATP luminescence, 24 h; with zVAD 60 µM;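 active = activation, scaled between plate controls, above about 75%, limit read from the data; inactive = activation under that limit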;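 note: 0% = zVAD with DMSO and 100% = DMSO alone without zVAD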
Pf gamet viab – P. falciparum stage V gametocyte viability inhibition; actives 0.065% (n = 150,000); P. falciparum stage V gametocytes, ATP luminescence, 24 h; inhibition, % at 10.9 µM;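 active = inhibition above the mean plus 3 SD of compounds within the control limits, set per campaign, cut at about 38% in these data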;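 note: 0% = DMSO wells and 100% = medium only without gametocytes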
Wee1 stabilizer – human Wee1 degradation inhibition, primary screen | HeLa Luc-Wee1K328M stability, luciferase luminescence; 100% = proteasome inhibitor MG132 effect | reporter increase, % at 5 µM | actives 1.2% (n = 220,000);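 active = activation above the mean of all tested compounds plus 3 SD, set per screening run, cut at about 8.8% in these data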;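 note: cells exposed to compound for 20 h before luminescence read; 0% = DMSO alone and 100% = MG132 at 30 µM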
Target sequence (P30291 whole entry K328M): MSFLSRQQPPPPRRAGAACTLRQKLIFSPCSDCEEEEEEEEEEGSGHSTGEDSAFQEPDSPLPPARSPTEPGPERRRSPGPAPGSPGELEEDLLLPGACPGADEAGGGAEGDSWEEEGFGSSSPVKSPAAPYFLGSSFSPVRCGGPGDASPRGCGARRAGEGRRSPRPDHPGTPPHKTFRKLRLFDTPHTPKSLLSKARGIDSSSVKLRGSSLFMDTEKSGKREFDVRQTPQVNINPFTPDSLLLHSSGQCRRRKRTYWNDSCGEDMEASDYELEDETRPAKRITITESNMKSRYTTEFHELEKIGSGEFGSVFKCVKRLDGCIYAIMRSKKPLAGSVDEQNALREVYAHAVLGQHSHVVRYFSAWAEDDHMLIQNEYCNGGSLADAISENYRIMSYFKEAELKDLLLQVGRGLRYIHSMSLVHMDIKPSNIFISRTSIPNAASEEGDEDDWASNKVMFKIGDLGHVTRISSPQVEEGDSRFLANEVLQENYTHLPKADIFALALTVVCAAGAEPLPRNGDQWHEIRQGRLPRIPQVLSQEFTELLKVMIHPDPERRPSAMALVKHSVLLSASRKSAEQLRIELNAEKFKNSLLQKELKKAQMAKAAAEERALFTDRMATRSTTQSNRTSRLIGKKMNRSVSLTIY
m-calpain inh – blocks pig calpain II enzyme activity. actives 0.37% (n = 220,000). AID 1236. inhibition, % at 16 µM. purified calpain II, fluorogenic peptide substrate, 30 min;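 active = inhibition above about 50%, limit read from the data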
RBBP9 inhibitor – human RBBP9 hydrolase inhibition; O75884; recombinant RBBP9, FP-Rh probe fluorescence polarization; inhibition, % at 7.94 µM; actives 0.2% (n = 220,000); AID 1515;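 active = inhibition above the campaign mean of all tested compounds plus 3 SD, cut at about 14% in these data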;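 note: plate controls were DMSO wells with RBBP9 for no effect and wells lacking RBBP9 protein for full effect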
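Measured by – fluorescence polarization · Test system – RBBP9 protein · Input – 2.5 µM RBBP9 dispensing solution, before mixing · Measure – percent inhibition from mP, scaled between DMSO and no-protein wells · Benchmarks – DMSO-treated enzyme wells and wells lacking RBBP9 · Times – preincubation 30 min plus labeling 45 min at 25 °C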
TNF necrop inh – inhibitors of TNF-alpha induced necroptosis in Jurkat FADD-/- cells; Jurkat FADD-/- TNF necroptosis rescue, ATP luminescence, 24 h; 0 = TNF only, 100 = no-TNF cells; activation (protection from cell death), % at 10 µM; actives 0.068% (n = 220,000); AID 463075;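 active = activation, meaning protection from cell death, of at least 50% relative to plate controls; inactive = activation below 50%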;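 note: necroptosis triggered by 40 ng/mL TNF-alpha added together with compound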
* marks the source's active call; other numbers are inactive results; i = inactive; x = no result given.

SMILES	zVAD death inh	Pf gamet viab	Wee1 stabilizer	m-calpain inh	RBBP9 inhibitor	TNF necrop inh
CCCC(C(=O)NC1CCCC1)N(C(=O)Cn1nnc(-c2ccc(C)o2)n1)c1ccccc1OC (stereo not drawn)	0	x	-3	30	-7	-2
O=C(c1cc2ccccc2oc1=O)N(Cc1cccc(Br)c1)C1CCS(=O)(=O)C1 (stereo not drawn)	0	-3	-1	-14	-3	0
COC(=O)C1=C(C)NC(=O)NC1c1ccc(OCC(=O)N2CCCCC2)cc1 (stereo not drawn)	0	4	3	-7	-4	-3
COc1ccc(NC(=O)Cc2ccccc2)cn1	3	x	0	-17	-1	4
CC(C)CN(Cc1cc(=O)oc2cc(-c3ccccc3)c(O)cc12)CC(C)C	1	4	9.3*	-31	-13	2
COC(=O)CSc1ccc(S(=O)(=O)N2CCOCC2)cc1[N+](=O)[O-]	1	0	9.3*	0	-3	1
CC(C)CN(C(=O)COC(=O)c1nc(Cl)ccc1Cl)C1CCS(=O)(=O)C1 (stereo not drawn)	2	-20	-4	-25	-5	1
Cc1nc2cc(NC(=O)c3ccc(N4C(=O)CCC4=O)cc3)ccc2s1	2	-2	0	6	-7	0
CC(=O)c1ccc(Nc2cc(C)nc3c(C)cccc23)cc1	-3	-6	10*	-5	-7	-3
CCOC(=O)C(C#N)C(c1cccnc1)c1c(C)[nH][nH]c1=O (stereo not drawn)	0	40*	-1	-18	-7	-1
CNS(=O)(=O)c1cccc(C(=O)Nc2cccnc2)c1	1	-13	11*	-5	5	1
CCOc1ccccc1NC(=O)c1ccc(S(=O)(=O)N2CCOCC2)cc1	0	x	11*	-44	-1	2
O=[N+]([O-])c1ccc(OCC(O)CN2CCN(c3ccccc3F)CC2)cc1 (stereo not drawn)	1	1	1	57*	-4	3
Oc1ccc(/C=N/Nc2nc(-c3ccc(Cl)cc3)cc(C(F)(F)F)n2)cc1	2	x	10*	14	-6	-2
O=C(O)CSc1nc2ccccc2c(=O)[nH]1	1	x	1	-29	-3	1
CCN(CC)c1ccc(NC(=O)c2ccccc2F)cc1	2	x	9.2*	-46	-2	-7
Cc1ccc(NC(=O)/C=C\C(=O)NCC(=O)O)cc1C	1	1	-1	-6	-3	1
COc1ccc(Nc2cc(C(=O)NCCCN3CCN(C)CC3)c3ccccc3n2)cc1	3	-10	-1	-13	-7	1
COCCN1C(=S)NC(c2cccc(C(F)(F)F)c2)C(C(=O)N2CCOCC2)=C1C (stereo not drawn)	0	-7	5	10	5	-1
CN1/C(=C/C2CC(=O)NC2=O)C(C)(C)c2ccccc21 (stereo not drawn)	0	x	13*	-44	-1	0
Cc1cc(C)c2c(N)c(C(=O)N/N=C/c3ccccc3)sc2n1	73	-57	4	-18	6	3
COc1ccc2[nH]c3c(N4CCc5ccccc5C4)ncnc3c2c1	-1	-7	9.7*	-138	-6	-14
COC(=O)c1c(NC(=O)c2ccccc2)sc2c1CC(C)(C)OC2	0	x	9.4*	-31	-11	1
CCCNC(=O)c1noc2c1CCc1cc(OC)ccc1-2	1	0	10*	22	-2	0
O=C(Nc1cc(Sc2ccccn2)cc([N+](=O)[O-])c1)c1cccc(F)c1	1	6	-3	53*	-23	1
SMILES	zVAD death inh	Pf gamet viab	Wee1 stabilizer	m-calpain inh	RBBP9 inhibitor	TNF necrop inh
O=C(c1cnsn1)N1CCC(CO)(Cc2cccc(F)c2)CC1	0	-21	0	-18	-2	0
COc1ccc(OC)c(C2=NOC(C(=O)N3CCCc4ccccc43)C2)c1 (stereo not drawn)	0	-11	2	-7	1	1
O=C(N/N=C\C=C\c1ccc2c(c1)OCO2)C1COc2ccccc2O1 (stereo not drawn)	x	5	9.3*	-49	-1	2
CC(=O)c1ccc(Nc2cc(C)nc3ccccc23)cc1	-2	-27	6	3	-7	-3
CCOc1ccc(/C(O)=C2/C(=O)C(=O)N(CCCn3ccnc3)C2c2cccs2)cc1Cl (stereo not drawn)	0	x	10*	-1	-4	-4
CCCC(=O)Nc1ccc(Sc2ccc([N+](=O)[O-])cc2)cc1	0	x	-1	58*	-2	-3
O=C1c2ccccc2C(=O)N1CCCCN(C(=O)c1ccc(Cl)s1)c1ccc(Cl)cc1	-1	1	0	8	-5	1
Cc1nc2cc(NC(=O)NCc3ccc4c(c3)OCO4)ccc2o1	0	x	-2	8	-7	-1
c1ccc(Oc2ccc(-c3ccnc4nc(N5CCOCC5)nn34)cc2)cc1	2	13	9.3*	i	-14	0
CN(C)/C=C(/C(=O)c1ccc(Cl)cc1Cl)S(=O)(=O)c1ccc(Cl)cc1	0	5	1	-5	-9	0
COC(=O)C(C)N1C(=O)S/C(=C/c2cc(C)n(C(C)C)c2C)C1=O (stereo not drawn)	-1	x	9.4*	20	-9	0
COc1ccc(CC(=O)Nc2nnc(C(C)C)s2)cc1OC	3	-1	1	-40	-4	0
O=C(NC(Cc1ccc2c(c1)OCO2)C(=O)NC(Cc1ccccc1)C(=O)O)c1ccccc1 (stereo not drawn)	0	-45	1	0	-1	0
Cc1ccc(S(=O)(=O)NCc2ccccc2)cc1	x	-2	x	x	x	x
Cc1ccc(OCC(O)Cn2c3ccccc3c3ccccc32)cc1 (stereo not drawn)	3	x	-3	41	-4	-6
[O-]/[N+](=C/c1ccccc1)c1ccccc1	x	10	x	x	x	x
COc1ccc(N2CCN(S(=O)(=O)/C=C/c3ccccc3)CC2)cc1	1	-36	9.3*	-13	-9	0
C[C@@H]1NC(=O)c2cc([N+](=O)[O-])cc(I)c2OCC[C@@H](C(=O)NC(CC(=O)O)C(N)=O)NC(=O)[C@H](CCC(=O)O)NC1=O (stereo partly drawn)	3	x	0	-15	0	1
CN(CCCC(=O)O)c1ccc(N=Nc2ccc([N+](=O)[O-])cc2)cc1	x	-33	x	x	x	x
O=c1[nH]c(CSc2nc3ccccc3s2)nc2ccccc12	0	12	9.0*	-7	-8	3
O=C(Cn1c(-c2cscn2)nc2ccccc21)Nc1ccc2ccccc2c1	0	x	11*	-44	-11	-3
COc1ccc(C(=O)NC2CCN(C(=S)Nc3ccc(C)cc3)CC2)cc1	0	-30	1	1	-1	1
CCN(CC)CCn1c(O)c(N=O)c2ccccc21	0	x	0	-14	-9	0

Screening data: PubChem, several laboratories
